Results on 28 compounds are retold here after ChEMBL document CHEMBL1129423, “Hypoglycemic activity of a series of alpha-alkylthio and alpha-alkoxy carboxylic acids related to ciglitazone” (J Med Chem, 1996).

The source made the active and inactive calls. No cut-off for these calls is given here.

Experiment [1] concerns Mus musculus. Briefly: In vivo hypoglycemic activity expressed as percent glucose normalization in db/db mice at 1 mg/Kg. Format: functional.
Experiment [2] deals with Mus musculus. Put plainly: In vivo hypoglycemic activity expressed as percent glucose normalization in db/db mice at 0.1 mg/Kg. The class given is functional.
Experiment [3] relates to Mus musculus. Put plainly: In vivo hypoglycemic activity expressed as percent glucose normalization in db/db mice at 5 mg/Kg. The class given is functional.
The test system of experiment [4] is Mus musculus. Put plainly: In vivo hypoglycemic activity expressed as percent glucose normalization in db/db mice at 0.05 mg/Kg. The class given is functional.
For experiment [5], the system named is Mus musculus. Briefly: In vivo hypoglycemic activity expressed as percent glucose normalization in db/db mice at 0.01 mg/Kg. The class given is functional.
The test system of experiment [6] is Mus musculus. Put plainly: In vivo hypoglycemic activity expressed as percent glucose normalization in ob/ob mice at 1 mg/Kg. Format: functional. The method, boiled down: (§1)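 ob/ob mice received oral gavage once daily for 4 days in 0.25% (w/v) methylcellulose in water. Retro-orbital blood was taken before treatment and 24 h after the fourth dose. Glucose was measured by the hexokinase UV method. Results are % glucose normalization relative to vehicle (0%) and englitazone 100 mg/kg (100%), with significance at p<0.05.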

The subject of experiment [7] is Mus musculus. Put plainly: In vivo hypoglycemic activity expressed as percent glucose normalization in ob/ob mice at 0.1 mg/Kg. The class given is functional. The procedure, abridged: as §1
Experiment [8] relates to Mus musculus. Briefly: In vivo hypoglycemic activity expressed as percent glucose normalization in ob/ob mice at 0.01 mg/Kg; Inactive. Format: functional, organism-based. The procedure, abridged: as §1
In experiment [9] the test system is Mus musculus. Put plainly: In vivo hypoglycemic activity expressed as percent glucose normalization in db/db mice at 0.25 mg/Kg. Format: functional.
The test system of experiment [10] is Mus musculus. Briefly: In vivo hypoglycemic activity expressed as percent glucose normalization in db/db mice at 0.5 mg/Kg. Format: functional.
Experiment [11] has as its system Mus musculus. Briefly: In vivo hypoglycemic activity expressed as percent glucose normalization in db/db mice at 0.1 mg/Kg; Inactive. Format: functional, organism-based.
The test system of experiment [12] is Mus musculus. Briefly: In vivo hypoglycemic activity expressed as percent glucose normalization in db/db mice at 2.5 mg/Kg. Format: functional.
The test system of experiment [13] is Mus musculus. Briefly: In vivo hypoglycemic activity expressed as percent glucose normalization in ob/ob mice at 0.01 mg/Kg. Format: functional. The method, boiled down: as §1
The subject of experiment [14] is Mus musculus. Briefly: In vivo hypoglycemic activity expressed as percent glucose normalization in db/db mice at 0.05 mg/Kg; Inactive. Format: functional, organism-based.
Experiment [15] relates to Mus musculus. Put plainly: In vivo hypoglycemic activity expressed as percent glucose normalization in db/db mice at 5 mg/Kg; Not tested. The class given is functional.

On to `CCCOC(Cc1ccc2oc(Cc3nc(-c4ccccc4)oc3C)cc2c1)C(=O)O` (stereo not drawn), for which the Glucose normalisation in the experiment with Mus musculus [1] was 100%; in the experiment on Mus musculus [2] it was 100%; in the experiment with Mus musculus [3], 100%; in the experiment on Mus musculus [4], 76%; with Mus musculus [5], 43%.

Take `Cc1oc(C2CCCCC2)nc1Cc1cc2cc(CC3SC(=O)NC3=O)ccc2o1` (stereo not drawn): the Glucose normalisation with Mus musculus [6] is reported as 100%; with Mus musculus [7] it was 90%. Moreover, in the experiment on Mus musculus [8], the Glucose normalisation result is “inactive”.

Take `CCCSC(Cc1ccc2oc(Cc3nc(-c4ccccc4)oc3C)cc2c1)C(=O)O` (stereo not drawn): the Glucose normalisation came out at 69% with Mus musculus [1], 94% in the experiment on Mus musculus [3], 39% in the experiment on Mus musculus [9] and 82% in the experiment on Mus musculus [10].

In the case of `Cc1oc(-c2ccccc2)nc1Cc1cc2cc(CC(SCc3ccccc3)C(=O)O)ccc2o1` (stereo not drawn), the Glucose normalisation is reported as 88% with Mus musculus [1], 100% with Mus musculus [3], 72% in the experiment on Mus musculus [9] and 93% with Mus musculus [10]. The Glucose normalisation result in the experiment on Mus musculus [11] was “inactive”.

On to `CCCS[C@@H](Cc1ccc2oc(Cc3nc(-c4ccccc4)oc3C)cc2c1)C(=O)O`, for which the figures for the Glucose normalisation in the experiment on Mus musculus [1], in the experiment on Mus musculus [10] and in the experiment on Mus musculus [12] were 91%, 52% and 69%, respectively.

Regarding `Cc1oc(-c2cccc(F)c2)nc1Cc1cc2cc(CC3SC(=O)NC3=O)ccc2o1` (stereo not drawn), the values for the Glucose normalisation with Mus musculus [6], in the experiment with Mus musculus [7] and with Mus musculus [13] were 100%, 88% and 12%, respectively.

With `COC(Cc1ccc2oc(Cc3nc(-c4ccccc4)oc3C)cc2c1)C(=O)O` (stereo not drawn), the Glucose normalisation in the experiment with Mus musculus [1] stood at 100%; in the experiment on Mus musculus [2], 83%; with Mus musculus [3] it was 94%; in the experiment on Mus musculus [4], 82%; in the experiment on Mus musculus [5], 44%.

Take `CCO[C@@H](Cc1ccc2oc(Cc3nc(-c4ccccc4)oc3C)cc2c1)C(=O)O`: the results for the Glucose normalisation in the experiment with Mus musculus [2] and with Mus musculus [5] were 100% and 78%, respectively.

Take `CCOC(Cc1ccc2oc(Cc3nc(-c4ccc(OC)cc4)oc3C)cc2c1)C(=O)O` (stereo not drawn): the Glucose normalisation with Mus musculus [1] came to 100%; in the experiment on Mus musculus [2], 100%; with Mus musculus [5], 46%. The Glucose normalisation result in the experiment with Mus musculus [14] is “inactive”.

On to `Cc1ccccc1-c1nc(Cc2cc3cc(CC4SC(=O)NC4=O)ccc3o2)c(C)o1` (stereo not drawn), for which the Glucose normalisation was determined as 100% in the experiment on Mus musculus [6], 91% in the experiment with Mus musculus [7] and 11% in the experiment with Mus musculus [13].

Turning to `CCOC(CCc1ccc2oc(Cc3nc(-c4ccccc4)oc3C)cc2c1)C(=O)O` (stereo not drawn), the Glucose normalisation in the experiment on Mus musculus [1] came out at 90%; with Mus musculus [3], 100%; in the experiment with Mus musculus [9], 13%; with Mus musculus [10] it was 75%.

`Cc1oc(-c2ccccc2)nc1Cc1cc2cc(CC(Sc3ccccc3)C(=O)O)ccc2o1` (stereo not drawn): the Glucose normalisation turned out to be 90% in the experiment with Mus musculus [1]; 86% with Mus musculus [2]; 70% in the experiment on Mus musculus [3]; 92% in the experiment with Mus musculus [9]; 100% in the experiment on Mus musculus [10].

Consider `CCCCCCCCSC(Cc1ccc2oc(Cc3nc(-c4ccccc4)oc3C)cc2c1)C(=O)O` (stereo not drawn), for which the Glucose normalisation in the experiment on Mus musculus [1] is 75%; in the experiment on Mus musculus [2], 14%; in the experiment on Mus musculus [3], 96%; with Mus musculus [9], 99%; in the experiment with Mus musculus [10] it was 100%.

Take `C#CCOC(Cc1ccc2oc(Cc3nc(-c4ccccc4)oc3C)cc2c1)C(=O)O` (stereo not drawn): the Glucose normalisation in the experiment on Mus musculus [1] is listed as 74%; with Mus musculus [3] it was 100%.

Take `CCSC(Cc1ccc2oc(Cc3nc(-c4ccccc4)oc3C)cc2c1)C(=O)O` (stereo not drawn): the Glucose normalisation in the experiment on Mus musculus [1] was 60%; with Mus musculus [3], 86%; in the experiment with Mus musculus [9], 3%; with Mus musculus [10], 80%.

For the compound `Cc1oc(-c2ccccc2)nc1Cc1cc2cc(CC3SC(=O)NC3=O)ccc2o1` (stereo not drawn), the Glucose normalisation in the experiment with Mus musculus [7] stood at 93%; in the experiment with Mus musculus [13] it was 76%.

`Cc1cccc(-c2nc(Cc3cc4cc(CC5SC(=O)NC5=O)ccc4o3)c(C)o2)c1` (stereo not drawn): the Glucose normalisation in the experiment on Mus musculus [6] was found to be 100%; with Mus musculus [7], 79%; in the experiment with Mus musculus [13], 78%.

For `C=CCOC(Cc1ccc2oc(Cc3nc(-c4ccccc4)oc3C)cc2c1)C(=O)O` (stereo not drawn), the Glucose normalisation with Mus musculus [1] turned out to be 85%; with Mus musculus [2], 85%; in the experiment with Mus musculus [3], 92%; in the experiment on Mus musculus [4], 91%; in the experiment on Mus musculus [5] it was 27%.

Regarding `CCCS[C@H](Cc1ccc2oc(Cc3nc(-c4ccccc4)oc3C)cc2c1)C(=O)O`, the Glucose normalisation with Mus musculus [1] is 56%; in the experiment with Mus musculus [10], 45%; in the experiment with Mus musculus [12], 75%.

As to `Cc1oc(-c2ccccc2)nc1Cc1cc2cc(CC(OCCCO)C(=O)O)ccc2o1` (stereo not drawn), the Glucose normalisation is given as 91% in the experiment with Mus musculus [2] and 19% with Mus musculus [4].

Turning to `Cc1oc(-c2ccc(Cl)cc2)nc1Cc1cc2cc(CC3SC(=O)NC3=O)ccc2o1` (stereo not drawn), the Glucose normalisation in the experiment on Mus musculus [6] came out at 100%; in the experiment with Mus musculus [7] it was 100%; with Mus musculus [13], 0%.

In the case of `CSC(Cc1ccc2oc(Cc3nc(-c4ccccc4)oc3C)cc2c1)C(=O)O` (stereo not drawn), the Glucose normalisation in the experiment on Mus musculus [1] is 89%; in the experiment with Mus musculus [2] it was 26%; in the experiment with Mus musculus [9], 16%; in the experiment on Mus musculus [10], 100%.

As for `CCO[C@H](Cc1ccc2oc(Cc3nc(-c4ccccc4)oc3C)cc2c1)C(=O)O`, the Glucose normalisation with Mus musculus [1] worked out at 74%; in the experiment on Mus musculus [2] it was 19%; in the experiment with Mus musculus [5], 16%.

`CCOC(Cc1ccc2oc(Cc3nc(-c4ccccc4)oc3C)cc2c1)C(=O)O` (stereo not drawn): the Glucose normalisation with Mus musculus [2] amounted to 100%; in the experiment with Mus musculus [3], 100%; with Mus musculus [9] it was 100%; in the experiment with Mus musculus [4], 97%; with Mus musculus [5], 69%.

As for `CCOC(Cc1ccc2oc(Cc3nc(-c4ccco4)oc3C)cc2c1)C(=O)O` (stereo not drawn), the Glucose normalisation with Mus musculus [1] is on record as 100%; in the experiment with Mus musculus [2], 100%; in the experiment with Mus musculus [5], 63%.

Regarding `Cc1oc(-c2ccccc2)nc1Cc1cc2cc(CC(OCc3ccccc3)C(=O)O)ccc2o1` (stereo not drawn), the Glucose normalisation in the experiment with Mus musculus [2] was 100%; in the experiment on Mus musculus [4], 100%; in the experiment with Mus musculus [5] it was 74%.

On to `CCOC(Cc1ccc2oc(Cc3nc(-c4cccs4)oc3C)cc2c1)C(=O)O` (stereo not drawn), for which the Glucose normalisation amounted to 100% in the experiment on Mus musculus [1], 100% in the experiment on Mus musculus [2], 100% with Mus musculus [4] and 98% in the experiment on Mus musculus [5].

`CCOC(C(=O)O)c1ccc2oc(Cc3nc(-c4ccccc4)oc3C)cc2c1` (stereo not drawn) displayed a Glucose normalisation in the experiment on Mus musculus [15] of 9%.
